Usually IC50 stands for the concentration that gives 50% inhibition. A lower IC50 goes with greater potency.

Bounds are passed on as bounds.

Data on six compounds can be found in ChEMBL document CHEMBL1152442, “Discovery of a new template for anticancer agents: 2'-deoxy-2'-fluoro-4'-selenoarabinofuranosyl-cytosine (2'-F-4'-seleno-ara-C)” (J Med Chem, 2009).

Common to all, as to assay type: functional, cell-based
In one test the test system is HCT-116. Briefly: Cytotoxicity against human HCT116 cells by sulforhodamine B method. The procedure, abridged: (§1)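 Human tumour lines tested: colon HCT116, lung A549, stomach SNU638, breast T47D, prostate PC-3 and leukaemia K562. Growth was read out by sulforhodamine B protein staining.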
Background: In SRB staining, fixed cells bind dye roughly in proportion to their protein.

A further test relates to A549. Briefly: Cytotoxicity against human A549 cells by sulforhodamine B method. The procedure, abridged: as §1
For a further test, the system named is SNU-638. Briefly: Cytotoxicity against human SNU638 cells by sulforhodamine B method. In outline:
as §1

A further test relates to T47D. Briefly: Cytotoxicity against human T47D cells by sulforhodamine B method. The procedure, abridged:
as §1

The subject of another test is PC-3. The experiment in a line: Cytotoxicity against human PC3 cells by sulforhodamine B method. In outline: as §1
In the next test the test system is K562. The experiment in a line: Cytotoxicity against human K562 cells by sulforhodamine B method. In outline:
as §1

With `O=c1ccn([C@@H]2[Se][C@H](CO)[C@@H](O)[C@@H]2O)c(=O)[nH]1`, the 50% inhibitory concentration (IC50) in the test on HCT-116, in the test on A549, in the test with SNU-638, in the test with T47D, in the test with PC-3 and with K562 was above 100000 nM in each case.
For `Nc1ccn([C@@H]2[Se][C@H](CO)[C@@H](O)[C@@H]2O)c(=O)n1`, the IC50 came to 7130 nM with HCT-116, 8830 nM in the test on A549, 4720 nM in the test with SNU-638 and 86600 nM in the test on K562.
As to `O=c1ccn([C@@H]2[Se][C@H](CO)[C@@H](O)[C@@H]2F)c(=O)[nH]1`, the IC50 with HCT-116, in the test with A549, in the test on SNU-638, in the test on T47D, with PC-3 and in the test with K562 was above 100000 nM in each case.
As to `Nc1ccn([C@@H]2[Se][C@H](CO)[C@@H](O)[C@@H]2F)c(=O)n1`, the IC50 is 1100 nM with HCT-116; 470 nM in the test on A549; 140 nM in the test with SNU-638; 790 nM in the test with T47D; 580 nM in the test on PC-3; 630 nM with K562.
`Nc1ccn([C@@H]2O[C@H](CO)[C@@H](O)[C@@H]2O)c(=O)n1` [CYTARABINE]: the 50% inhibitory concentration (IC50) with HCT-116 was 5300 nM; with A549, 1900 nM; in the test on SNU-638, 150 nM; in the test on T47D, 2700 nM; in the test with PC-3, 55900 nM; with K562 it was 50 nM.
As for `Nc1ccn([C@@H]2O[C@H](CO)[C@@H](O)C2(F)F)c(=O)n1` [GEMCITABINE], the figures for the IC50 in the test with HCT-116, in the test on A549 and in the test on PC-3 were 5 nM, 90 nM and 40 nM, respectively.
